Source: ChEMBL document CHEMBL1138557, “Synthesis and anticonvulsant activity of some substituted 1,2,4-thiadiazoles” (Eur J Med Chem, 2009)
Active and inactive are the calls of the source. The calls are words filed in the database; no cut-off is given here.

Experiments:
Mus musculus [1] = experiment: Neurotoxicity in ip dosed albino CF1 mouse assessed as minimum drug concentration required for motor impairment in half or more of mouse after 0.5 hrs by rotarod test; assay type: toxicity, organism-based; settings: in vivo
In short: (§1)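 Motor impairment was tested on a rotorod in mice trained to stay on a rod of 3.2 cm diameter turning at 10 rev/min. Compound given i.p. at 30, 100 or 300 mg/kg, groups of 4, read at 0.5 and 4 h. Neurotoxicity was scored as failure to keep balance for at least 1 min in each of three trials. Value is the minimum dose affecting half or more of the animals.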

Mus musculus [2] = experiment: Anticonvulsant activity in ip dosed albino CF1 mouse assessed as minimum drug concentration required for inhibition of maximal electroshock-induced seizure in half or more of mouse after 0.5 hrs by MES test; assay type: functional
In short: (§2)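 Male CF-1 albino mice (18-25 g), groups of 4. Compound suspended in 0.5% methyl cellulose-water or PEG, given i.p. at 30, 100 and 300 mg/kg. Seizures induced by maximal electroshock (MES) or subcutaneous pentylenetetrazole (scPTZ), tested 0.5 and 4 h after dosing.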

Mus musculus [3] = experiment: Anticonvulsant activity in albino CF1 mouse assessed as inhibition of pentylenetetrazole-induced seizures in half or more of mouse at 300 mg/kg, ip after 4 hrs by scPTZ test; assay type: functional, organism-based; design: dose 300 mg/kg; in short: as §2
Mus musculus [4] = experiment: Anticonvulsant activity in albino CF1 mouse assessed as minimum inhibition of maximal electroshock-induced seizure in half or more of mouse at 300 mg/kg, ip after 4 hrs by MES test; assay type: functional, organism-based; design: dose 300 mg/kg; in short: as §2
Mus musculus [5] = experiment: Anticonvulsant activity in albino CF1 mouse assessed as inhibition of pentylenetetrazole-induced seizures in half or more of mouse at 300 mg/kg, ip after 0.5 hrs by scPTZ test; assay type: functional, organism-based; design: dose 300 mg/kg; in short: as §2
Mus musculus [6] = experiment: Neurotoxicity in albino CF1 mouse assessed as motor impairment at 300 mg/kg, ip after 4 hrs by rotarod test; assay type: toxicity, organism-based; design: dose 300 mg/kg, route intraperitoneal; settings: in vivo; in short: as §1
Mus musculus [7] = experiment: Anticonvulsant activity in ip dosed albino CF1 mouse assessed as minimum drug concentration required for inhibition of maximal electroshock-induced seizure in half or more of mouse after 4 hrs by MES test; assay type: functional; in short: as §2
Rattus norvegicus = experiment: Sedative-hypnotic activity in phenobarbitone-activated albino Sprague-Dawley rat assessed as increase in sleeping time at 100 mg/kg pretreated for 30 mins before phenobarbitone sodium challenge relative to control; assay type: functional
In short: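 Compound dissolved in PEG and given at 100 mg/kg to groups of six animals. Phenobarbitone sodium was injected 30 min later. Sleep duration was recorded in minutes (mean ± SEM) and expressed as % increase over a phenobarbitone-only control.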

Mus musculus [8] = experiment: Anticonvulsant activity in ip dosed albino CF1 mouse assessed as minimum drug concentration required for inhibition of pentylenetetrazole-induced seizures in half or more of mouse after 0.5 hrs by scPTZ test; assay type: functional; in short: as §2
Mus musculus [9] = experiment: Neurotoxicity in ip dosed albino CF1 mouse assessed as minimum drug concentration required for motor impairment in half or more of mouse after 4 hrs by rotarod test; assay type: toxicity, organism-based; settings: in vivo; in short: as §1
Mus musculus [10] = experiment: Anticonvulsant activity in albino CF1 mouse assessed as minimum inhibition of maximal electroshock-induced seizure in half or more of mouse at 300 mg/kg, ip after 0.5 hrs by MES test; assay type: functional, organism-based; design: dose 300 mg/kg; in short: as §2
Mus musculus [11] = experiment: Neurotoxicity in albino CF1 mouse assessed as motor impairment at 300 mg/kg, ip after 0.5 hrs by rotarod test; assay type: toxicity, organism-based; design: dose 300 mg/kg, route intraperitoneal; settings: in vivo; in short: as §1

Compound | Activity (Mus musculus [1]) | Activity (Mus musculus [2]) | Activity (Mus musculus [3]) | Activity (Mus musculus [4]) | Activity (Mus musculus [5]) | Activity (Mus musculus [6]) | Activity (Mus musculus [7]) | Activity (Rattus norvegicus) | Activity (Mus musculus [8]) | Activity (Mus musculus [9]) | Activity (Mus musculus [10]) | Activity (Mus musculus [11])
c1ccc(Nc2nsc(Nc3ccccn3)n2)nc1 | 100 mg/kg | 300 mg/kg | inactive | inactive | inactive | Non-toxic | – | – | – | – | – | –
c1cc(Nc2nsc(Nc3ccncc3)n2)ccn1 | 100 mg/kg | 300 mg/kg | inactive | inactive | inactive | Non-toxic | – | – | – | – | – | –
Fc1ccc(Nc2nsc(Nc3ccc(F)cc3)n2)cc1 | 100 mg/kg | 100 mg/kg | inactive | – | inactive | Non-toxic | 300 mg/kg | – | – | – | – | –
O=c1snc(Nc2cccc3ccccc23)n1-c1cccc2ccccc12 | 300 mg/kg | 100 mg/kg | inactive | – | inactive | Non-toxic | 300 mg/kg | 16.4% | – | – | – | –
CCOc1ccc(Nc2nsc(=O)n2-c2ccc(OCC)cc2)cc1 | 300 mg/kg | 100 mg/kg | inactive | – | – | – | 300 mg/kg | 67.1% | 300 mg/kg | 300 mg/kg | – | –
CCOc1ccc(Nc2nsc(Nc3ccc(OCC)cc3)n2)cc1 | 300 mg/kg | 100 mg/kg | inactive | – | inactive | – | 300 mg/kg | 36.7% | – | 300 mg/kg | – | –
c1cnc(Nc2nsc(Nc3ncccn3)n2)nc1 | 300 mg/kg | – | inactive | inactive | inactive | Non-toxic | – | 59.5% | – | – | inactive | –
O=c1snc(Nc2ccccn2)n1-c1ccccn1 | 100 mg/kg | 300 mg/kg | inactive | inactive | inactive | Non-toxic | – | – | – | – | – | –
c1cncc(Nc2nsc(Nc3cccnc3)n2)c1 | 100 mg/kg | 300 mg/kg | inactive | inactive | inactive | Non-toxic | – | – | – | – | – | –
O=c1snc(Nc2cccnc2)n1-c1cccnc1 | 100 mg/kg | 300 mg/kg | inactive | inactive | inactive | Non-toxic | – | – | – | – | – | –
NC(=O)N1c2ccccc2C=Cc2ccccc21 [CARBAMAZEPINE] | 100 mg/kg | 30 mg/kg | inactive | inactive | – | – | – | – | 100 mg/kg | 300 mg/kg | – | –
O=c1snc(Nc2ccc(F)cc2)n1-c1ccc(F)cc1 | 300 mg/kg | 100 mg/kg | inactive | inactive | inactive | Non-toxic | – | 17.7% | – | – | – | –
O=c1snc(Nc2ccncc2)n1-c1ccncc1 | 100 mg/kg | 300 mg/kg | inactive | inactive | inactive | Non-toxic | – | – | – | – | – | –
O=C1NC(=O)C(c2ccccc2)(c2ccccc2)N1 [PHENYTOIN] | 100 mg/kg | 30 mg/kg | inactive | – | inactive | – | 100 mg/kg | – | – | 100 mg/kg | – | –
O=c1snc(Nc2ncccn2)n1-c1ncccn1 | – | 300 mg/kg | inactive | inactive | inactive | Non-toxic | – | – | – | – | – | Non-toxic
c1ccc2c(Nc3nsc(Nc4cccc5ccccc45)n3)cccc2c1 | 300 mg/kg | 100 mg/kg | inactive | – | inactive | Non-toxic | 300 mg/kg | 22.7% | – | – | – | –
